The values that follow come from ChEMBL document CHEMBL1129793, “Quantitative structure-activity relationships for the in vitro antimycobacterial activity of pyrazinoic acid esters” (J Med Chem, 1996).

The nature of data set [1]: T1/2 in equine serum. It counts as ADME, organism-based, Equus caballus. The conditions noted are these: horse. The gist of the method: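 Ester from a 1 mg/mL stock was mixed with 5% aqueous equine serum in 0.01 M KH2PO4, pH 7.2. Remaining ester was measured by isocratic reverse-phase HPLC (80% acetonitrile/20% 0.1 M sodium acetate, pH 5.0), with UV detection at 265 nm against a standard curve. Half-life is the time to 50% conversion to the acid.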

Data set [2] in a line: Partition coefficient (logP). The conditions noted are these: octanol/water. It counts as physicochemical.
The subject of data set [3] is Mycobacterium avium. Put plainly: In vitro activity against Mycobacterium avium (MAC-101). It counts as functional. The gist of the method:
(§1)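 Broth macrodilution MIC. Cultures were grown in modified Middlebrook 7H10 broth (agar and malachite green omitted) with 10% OADC and 0.05% Tween 80, shaken at 37 °C for 3 days, then diluted in 7H10 broth to 1 Klett unit/mL. Test agents were dissolved in water or DMSO and filter-sterilised, then serially diluted 2-fold in 7H10 broth at pH 5.8. Tubes were shaken at 37 °C for 7–10 days, with a drug-free control. MIC was the lowest concentration with no visible turbidity, expressed in mmol/L.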

Data set [4] concerns Mycobacterium tuberculosis. Nature of the data set: In vitro activity against Mycobacterium tuberculosis (ATCC 27294). It counts as functional. The gist of the method:
as §1

Data set [5] relates to Mycobacterium tuberculosis. Put plainly: In vitro activity against Mycobacterium tuberculosis (ATCC 35801). It counts as functional. The gist of the method:
as §1

The subject of data set [6] is Mycobacterium tuberculosis. Nature of the data set: In vitro activity against Mycobacterium tuberculosis (ATCC 35828). It counts as functional. The gist of the method: as §1
A further data set concerns Mycobacterium kansasii. Nature of the data set: in vitro activity against Mycobacterium kansasii (SWK). It counts as functional. The gist of the method: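 M. kansasii clinical isolate SWK was grown 3 days at 37 °C with shaking in modified Middlebrook 7H10 broth with 10% OADC and 0.05% Tween 80, then diluted. It was tested in serial 2-fold dilutions in 7H10 broth at pH 5.8, shaken at 37 °C for 7–10 days, with a drug-free control. MIC was the lowest concentration giving no visible turbidity, expressed in mmol/L.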

Data set [7] relates to Mycobacterium avium. Nature of the data set: In vitro activity against Mycobacterium avium (ATCC 49601). It counts as functional. The gist of the method: as §1

Take `CC(C)(C)OC(=O)c1cnc(Cl)cn1`: the half-life (as a rule, how long it takes for the measured level to halve) in data set [1] was 1200 min. The lipophilicity (logP) (in general, the decadic logarithm of the partition coefficient of the neutral form, usually between octanol and water) in data set [2] was 1.7. Moreover, the “Log 1/MMIC” value turned out to be 0.225 in the data set with Mycobacterium avium [3]; 1.73 in data set [4]; 2.031 in data set [5]; 1.73 in data set [6]; 2.633 with Mycobacterium kansasii; 2.33 with Mycobacterium avium [7].
As for `CCCCCC(CC)OC(=O)c1cnc(Cl)cn1` (centres undefined), in data set [1], the half-life was 7 min. In data set [2], this compound had a logP of 4.24. The “Log 1/MMIC” value in the data set on Mycobacterium avium [3] turned out to be 0.626; in data set [4], 2.734; in data set [5], 3.035; in data set [6], 3.035; in the data set with Mycobacterium kansasii it was 3.955; in the data set on Mycobacterium avium [7], 0.927.
As for `CCCCCCCC(C)(CCCCC)OC(=O)c1cnc(Cl)cn1` (centres undefined), the half-life in data set [1] is 3170 min. The compound also showed a logP in data set [2] of 6.96. Moreover, the “Log 1/MMIC” value came to 0.744 in the data set on Mycobacterium avium [3]; 2.249 in data set [4]; 1.948 in data set [5]; 1.647 in data set [6]; 0.744 with Mycobacterium avium [7].
The compound `CCCCCCCCCC(C)(C)OC(=O)c1cnc(Cl)cn1` displayed a half-life in data set [1] of 902 min. This compound returned a logP in data set [2] of 6.01. In addition, the “Log 1/MMIC” value in the data set with Mycobacterium avium [3] is 0.106; in data set [4], 1.611; in data set [5] it was 2.514; in data set [6], 1.31; with Mycobacterium kansasii, 2.815; in the data set on Mycobacterium avium [7] it was 0.106.
Consider `CCCCCCCCC(CC)OC(=O)c1cnc(Cl)cn1` (centres undefined), for which the half-life in data set [1] amounted to 9 min. The compound also registered a logP in data set [2] of 5.99. In addition, the “Log 1/MMIC” value in the data set with Mycobacterium avium [3] was determined as 0.087; in data set [4] it was 3.097; in data set [5], 2.495; in data set [6], 2.495; in the data set on Mycobacterium kansasii, 3.398; with Mycobacterium avium [7], 0.087.
In data set [1], `CCCCCCCCCC(C)OC(=O)c1cnc(Cl)cn1` (centres undefined) displayed a half-life of 29.6 min. In data set [2], this compound had a logP of 5.25. In addition, the “Log 1/MMIC” value in the data set with Mycobacterium avium [3] is on record as 1.291; in data set [4], 3.087; in data set [5], 3.398; in data set [6], 2.495; with Mycobacterium kansasii, 3.097; in the data set on Mycobacterium avium [7], 1.291.
For the compound `CCCCCCCCCCOC(=O)c1cnc(F)cn1`, the half-life in data set [1] turned out to be 4 min. The lipophilicity (logP) in data set [2] was determined as 5.08. Also, the “Log 1/MMIC” value in the data set on Mycobacterium avium [3] stood at 0.946; in data set [4], 2.15; in data set [5], 1.849; in data set [6] it was 1.849; in the data set with Mycobacterium kansasii it was 2.451; in the data set on Mycobacterium avium [7], 0.946.
Turning to `COC(=O)c1cnc(I)cn1`, in data set [1], the half-life came to 200 min. The same compound displayed a lipophilicity (logP) in data set [2] of 0.91. In addition, the “Log 1/MMIC” value was 0.013 with Mycobacterium avium [3]; 1.218 in data set [4]; 1.218 in data set [5]; 1.218 in data set [6]; 1.519 with Mycobacterium kansasii; 0.013 in the data set on Mycobacterium avium [7].
The compound `CCCCCCCCCCCOC(=O)c1cnc(Cl)cn1` came in with a half-life in data set [1] of 6 min. Further, the log partition coefficient (logP) in data set [2] was found to be 5.98. The “Log 1/MMIC” value amounted to 1.291 in the data set on Mycobacterium avium [3]; 3.097 in data set [4]; 2.796 in data set [5]; 2.796 in data set [6]; 3.717 with Mycobacterium kansasii; 1.592 with Mycobacterium avium [7].
As to `CCOC(=O)c1cnc(Cl)cn1`, the half-life in data set [1] amounted to 110 min. In addition, the log partition coefficient (logP) in data set [2] came out at 1.19. Further, the “Log 1/MMIC” value with Mycobacterium avium [3] amounted to 0.164; in data set [4] it was 2.271; in data set [6], 1.067; in the data set with Mycobacterium kansasii it was 1.97; with Mycobacterium avium [7], 0.164.
For `CCCCCCC(C)(C)OC(=O)c1cnc(Cl)cn1`, the half-life in data set [1] was found to be 510 min. Moreover, the log partition coefficient (logP) in data set [2] amounted to 4.39. For the same compound, the “Log 1/MMIC” value in the data set on Mycobacterium avium [3] is recorded as 0.648; in data set [4] it was 3.057; in data set [5], 1.852; in data set [6], 3.057; with Mycobacterium kansasii it was 2.455; in the data set with Mycobacterium avium [7], 0.648.
Consider `CCCCOC(=O)c1cnc(Cl)cn1`, for which the half-life in data set [1] turned out to be 5.5 min. In addition, the logP in data set [2] was 2.21. The “Log 1/MMIC” value with Mycobacterium avium [3] came out at 0.526; in data set [4], 2.934; in data set [5] it was 3.633; in data set [6], 2.633; in the data set on Mycobacterium kansasii, 2.33; in the data set with Mycobacterium avium [7] it was 0.225.
Regarding `CCCCCCC(C)(CCCC)OC(=O)c1cnc(Cl)cn1` (centres undefined), the half-life in data set [1] came out at 648 min. For the same compound, the logP in data set [2] was 5.93. Also, the “Log 1/MMIC” value in the data set on Mycobacterium avium [3] was 0.106; in data set [5] it was 1.611; in data set [6], 1.31; in the data set on Mycobacterium kansasii, 1.912; with Mycobacterium avium [7] it was 0.106.
Compound `CCCCCOC(=O)c1cnc(Cl)cn1` displayed a half-life in data set [1] of 3.2 min. In data set [2], the logP came out at 2.73. Moreover, the “Log 1/MMIC” value was found to be 0.854 in the data set with Mycobacterium avium [3]; 3.581 in data set [4]; 2.961 in data set [5]; 3.262 in data set [6]; 3.882 in the data set with Mycobacterium kansasii; 0.854 in the data set with Mycobacterium avium [7].
As to `CCCCCCCCC(C)OC(=O)c1cnc(Cl)cn1` (centres undefined), the half-life in data set [1] was determined as 23.7 min. The compound also gave a logP in data set [2] of 4.75. Moreover, the “Log 1/MMIC” value in the data set on Mycobacterium avium [3] is recorded as 0.97; in data set [4], 3.697; in data set [5], 2.776; in data set [6], 3.998; in the data set with Mycobacterium kansasii it was 3.378; in the data set with Mycobacterium avium [7] it was 0.97.
As for `CCCCCCCCCCCC(C)OC(=O)c1cnc(Cl)cn1` (centres undefined), in data set [1], the half-life turned out to be 50 min. The compound also yielded a logP in data set [2] of 6.25. Moreover, the “Log 1/MMIC” value is 0.124 in the data set with Mycobacterium avium [3]; 2.232 in data set [4]; 2.834 in data set [5]; 2.834 in data set [6]; 3.754 with Mycobacterium kansasii; 1.027 in the data set with Mycobacterium avium [7].
`CCCCCCC(C)(CCCCCC)OC(=O)c1cnc(Cl)cn1` displayed a half-life in data set [1] of 1080 min. This compound returned a logP in data set [2] of 7.08. Moreover, the “Log 1/MMIC” value turned out to be 0.744 in the data set on Mycobacterium avium [3]; 3.152 in data set [4]; 2.851 in data set [5]; 2.851 in data set [6]; 2.249 in the data set with Mycobacterium kansasii; 1.346 in the data set with Mycobacterium avium [7].
In data set [1], `CCCCCCOC(=O)c1cnc(Cl)cn1` returned a half-life of 2.2 min. The compound further displayed a log partition coefficient (logP) in data set [2] of 3.36. The “Log 1/MMIC” value came to 0.88 in the data set on Mycobacterium avium [3]; 3.288 in data set [4]; 3.288 in data set [5]; 2.686 in data set [6]; 4.21 with Mycobacterium kansasii; 1.181 with Mycobacterium avium [7].
As to `CCCCCCCC(C)OC(=O)c1cnc(Cl)cn1` (centres undefined), the half-life in data set [1] stood at 30 min. Further, in data set [2], the logP was found to be 4.14. The “Log 1/MMIC” value in the data set on Mycobacterium avium [3] is recorded as 0.949; in data set [4], 2.455; in data set [5], 2.756; in data set [6] it was 2.153; in the data set on Mycobacterium kansasii it was 3.977; in the data set with Mycobacterium avium [7], 0.949.
`CC(C)COC(=O)c1cnc(Cl)cn1`: in data set [1], the half-life is 11.8 min. The same compound had a log partition coefficient (logP) in data set [2] of 1.97. The “Log 1/MMIC” value was 0.526 in the data set with Mycobacterium avium [3]; 2.031 in data set [4]; 2.934 in data set [5]; 2.031 in data set [6]; 2.33 in the data set on Mycobacterium kansasii; 0.526 in the data set with Mycobacterium avium [7].
For the compound `CCCCCC(C)OC(=O)c1cnc(Cl)cn1` (centres undefined), the half-life in data set [1] came out at 16.2 min. In data set [2], this compound had a log partition coefficient (logP) of 3. In addition, the “Log 1/MMIC” value came to 0.904 in the data set on Mycobacterium avium [3]; 3.631 in data set [4]; 2.711 in data set [5]; 3.631 in data set [6]; 3.313 in the data set on Mycobacterium kansasii; 0.904 with Mycobacterium avium [7].
On to `CCCCCCCCCCOC(=O)c1cnccn1`, for which the half-life in data set [1] stood at 0.8 min. In addition, the lipophilicity (logP) in data set [2] was determined as 4.58. Moreover, the “Log 1/MMIC” value is 0.917 in the data set with Mycobacterium avium [3]; 2.723 in data set [4]; 3.024 in data set [5]; 3.024 in data set [6]; 3.723 with Mycobacterium kansasii; 1.519 in the data set on Mycobacterium avium [7].
With `CCCCCCCCCOC(=O)c1cnc(Cl)cn1`, in data set [1], the half-life is 2.3 min. This compound also returned a lipophilicity (logP) in data set [2] of 4.98. Moreover, the “Log 1/MMIC” value with Mycobacterium avium [3] came out at 0.949; in data set [4] it was 3.977; in data set [5], 2.455; in data set [6] it was 3.977; with Mycobacterium kansasii, 3.358; with Mycobacterium avium [7], 1.25.
In data set [1], `CCCCCCCOC(=O)c1cnc(C)cn1` gave a half-life of 3.2 min. Besides, the logP in data set [2] stood at 3.35. Also, the “Log 1/MMIC” value in the data set on Mycobacterium avium [3] is on record as 0.868; in data set [4], 2.675; in data set [5], 2.976; in data set [6], 2.373; in the data set with Mycobacterium kansasii, 1.771; in the data set with Mycobacterium avium [7] it was 0.868.
